Data set [1] concerns the target Sodium-dependent noradrenaline transporter (Homo sapiens) (UniProt P23975). As to the kind of experiment: Displacement of antagonist radioligand from human NET at 10 uM. In short, it runs like this: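 Single 10 μM concentration tested in a receptor/enzyme diversity panel, read as displacement of a target-specific radioligand.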
For data set [2], the species on record is Mus musculus. The data set is described as follows: Inhibition of menadione-induced mPTP opening in C57/bl6 mouse liver mitochondria assessed as reduction in mitochondrial swelling at 1 uM by spectrophotometry. In short, it runs like this:
(§1)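 Male C57/bl6 liver mitochondria at 0.5 mg/mL final in KCl/MOPS/phosphate buffer with glutamate/malate, pH 7.4; compound at 1 μM added before the mitochondria. Swelling followed as the fall in A540, read every 9 s for 10 min. Inducers: CaCl2 150 μM, FCCP 50 nM, menadione 100 μM, diamide 300 μM.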

The species named for data set [3] is Mus musculus. As to the kind of experiment: Inhibition of diamide-induced mPTP opening in C57/bl6 mouse liver mitochondria assessed as reduction in mitochondrial swelling at 1 uM by spectrophotometry. In outline: as §1
The species named for data set [4] is Mus musculus. As to the kind of experiment: Inhibition of Cacl2-induced mPTP opening in C57/bl6 mouse liver mitochondria assessed as reduction in mitochondrial swelling at 1 uM by spectrophotometry. In short, it runs like this: as §1
Data set [5] is filed under the species Mus musculus. As to the kind of experiment: Inhibition of FCCP-induced mPTP opening in C57/bl6 mouse liver mitochondria assessed as reduction in mitochondrial swelling at 1 uM by spectrophotometry. In outline:
as §1

Data set [6] concerns Mus musculus. As to the kind of experiment: Increase in calcium retention capacity in C57/bl6 mouse heart mitochondria at 15 mg/kg, iv measured after 5 mins by fluorimetry (reference value: 69.8 uM). In kind it is functional. In outline:
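Mice dosed 15 mg/kg iv in the tail vein. Hearts taken 5 min later and mitochondria isolated in sucrose/Tris/EGTA/0.1% BSA buffer. CRC measured with Calcium Green 5N under CaCl2 pulses added every minute at 25 °C until mPTP opening. Value is absolute calcium retained; vehicle DMSO, n = 16 vehicle, n = 6 treated.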

Data set [7] concerns Oryctolagus cuniculus. As to the kind of experiment: Cardioprotective effect in New Zealand rabbit ischemia/reperfusion-induced left anterior descending coronary artery ligation myocardial infarction model assessed as ratio of area at risk to infarct area at 5 mg/kg, iv administered as bolus dose 5 min prior to reperfusion (reference value: 57.3%). In kind it is functional, Myocardium.

The species entered for data set [8] is Mus musculus. The data set is described as follows: Inhibition of calcium-induced mPTP opening in C57/bl6 mouse liver mitochondria assessed as increase in calcium retention capacity at 0.1 to 5 uM by fluorimetry. In outline:
(§2)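 Male C57/bl6 liver mitochondria (0.5 mg/mL) in KCl/MOPS buffer with glutamate/malate, pH 7.4, containing 1 μM Calcium Green 5N. Compound added just before the start. CaCl2 pulses added every minute at 25 °C; extramitochondrial fluorescence (ex 505/em 535 nm) followed until mPTP opening. Dose series 0.1–5.0 μM, or given in combination with CsA; mean of three experiments.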

Data set [9] concerns the target Voltage-gated inwardly rectifying potassium channel KCNH2 (Homo sapiens, UniProt Q12809). The data set is described as follows: Displacement of [3H]-astemizole from human hERG expressed in HEK293 cells at 30 uM by liquid scintillation counting. In kind it is cell-based. Particulars: hek293, 30 µM.
Data set [10] deals with Rattus norvegicus. The data set is described as follows: Toxicity in WI(Glx/BRL/Han)IGS rat assessed as body temperature at 30 mg/kg, iv. In kind it is organism-based. Further details: dose 30 mg/kg, route intravenous. The settings on record: in vivo. In outline:
(§3)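 Conscious female rats implanted with telemetry, given a single iv dose up to 30 mg/kg. Heart rate, systolic, diastolic and mean blood pressure, and body temperature recorded from at least 1 h before to about 24 h after dosing.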

The species named for data set [11] is Mus musculus. As to the kind of experiment: Inhibition of calcium-induced mPTP opening in C57/bl6 mouse heart mitochondria assessed as increase in calcium retention capacity at 5 uM after 2 mins by fluorimetry (reference value: 80 uM). In short, it runs like this: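 Excised mouse hearts on a Langendorff apparatus, perfused 2 min with Krebs-type buffer, then 2 min with 5 μM compound in 0.1% DMSO or 0.1% DMSO alone. Hearts iced, mitochondria isolated, CRC measured with Calcium Green 5N and repeated CaCl2 pulses at 25 °C. Value is absolute calcium retained; n = 6 per group.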

The nature of data set [12]: Plasma concentration in New Zealand rabbit myocardial infarction model at 5 mg/kg, iv administered as bolus dose after 240 mins by LC/MS analysis. In kind it is ADME, organism-based, Oryctolagus cuniculus. Also on record: dose 5 mg/kg, route intravenous. In outline: (§4)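 Satellite rabbits (n = 5) given the same 5 mg/kg iv bolus. Jugular blood taken into K2EDTA predose and at 5, 15, 30, 60 and 240 min post reperfusion. Plasma precipitated with ACN/H3PO4 and analysed by UPLC-MS/MS, ESI(+), MRM mode. Eight-point calibration 2.5–1000 ng/mL, LLOQ 2.5 ng/mL. Half-life by noncompartmental analysis.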

For data set [13], the species on record is Mus musculus. As to the kind of experiment: Inhibition of calcium-induced mPTP opening in C57/bl6 mouse liver mitochondria assessed as increase in calcium retention capacity in presence of cyclosporine A by fluorimetry. In outline: as §2
For data set [14], the system named is Rattus norvegicus. The data set is described as follows: Toxicity in WI(Glx/BRL/Han)IGS rat assessed as diastolic blood pressure at 30 mg/kg, iv. Particulars: in vivo. In kind it is organism-based, Artery. Also on record: dose 30 mg/kg, route intravenous. In outline:
as §3

Data set [15] relates to Rattus norvegicus. The data set is described as follows: Toxicity in WI(Glx/BRL/Han)IGS rat assessed as heart rate at 30 mg/kg, iv. Further details: dose 30 mg/kg, route intravenous. In kind it is organism-based. Particulars: in vivo. In short, it runs like this:
as §3

Data set [16] in a line: Plasma concentration in New Zealand rabbit myocardial infarction model at 5 mg/kg, iv administered as bolus dose after 5 mins by LC/MS analysis. In kind it is ADME, organism-based, Oryctolagus cuniculus. Also on record: dose 5 mg/kg, route intravenous. In short, it runs like this:
as §4

Data set [17] concerns Rattus norvegicus. The data set is described as follows: Toxicity in WI(Glx/BRL/Han)IGS rat assessed as systolic blood pressure at 30 mg/kg, iv. In kind it is organism-based, Artery. Further details: dose 30 mg/kg, route intravenous. Particulars: in vivo. In outline:
as §3

Data set [18] in a line: Half life in New Zealand rabbit myocardial infarction model plasma at 5 mg/kg, iv administered as bolus dose by LC/MS analysis. In kind it is ADME, organism-based, Oryctolagus cuniculus. Further details: dose 5 mg/kg, route intravenous. In outline: as §4
Data set [19] deals with Oryctolagus cuniculus. As to the kind of experiment: Cardioprotective effect in New Zealand rabbit ischemia/reperfusion-induced left anterior descending coronary artery ligation myocardial infarction model assessed as ratio of area at risk to infarct area at 10 mg/kg, iv administered as bolus dose 5 min prior to reperfusion (reference value: 57.3%). In kind it is functional, Myocardium.

Activity calls are given as the source filed them.

Broadly, the inhibition is the percentage by which the read-out fell short of the control. By half-life is commonly meant the time needed for the level to fall by half in the phase considered.

Chain of Sodium-dependent noradrenaline transporter (Homo sapiens) (P23975 whole entry): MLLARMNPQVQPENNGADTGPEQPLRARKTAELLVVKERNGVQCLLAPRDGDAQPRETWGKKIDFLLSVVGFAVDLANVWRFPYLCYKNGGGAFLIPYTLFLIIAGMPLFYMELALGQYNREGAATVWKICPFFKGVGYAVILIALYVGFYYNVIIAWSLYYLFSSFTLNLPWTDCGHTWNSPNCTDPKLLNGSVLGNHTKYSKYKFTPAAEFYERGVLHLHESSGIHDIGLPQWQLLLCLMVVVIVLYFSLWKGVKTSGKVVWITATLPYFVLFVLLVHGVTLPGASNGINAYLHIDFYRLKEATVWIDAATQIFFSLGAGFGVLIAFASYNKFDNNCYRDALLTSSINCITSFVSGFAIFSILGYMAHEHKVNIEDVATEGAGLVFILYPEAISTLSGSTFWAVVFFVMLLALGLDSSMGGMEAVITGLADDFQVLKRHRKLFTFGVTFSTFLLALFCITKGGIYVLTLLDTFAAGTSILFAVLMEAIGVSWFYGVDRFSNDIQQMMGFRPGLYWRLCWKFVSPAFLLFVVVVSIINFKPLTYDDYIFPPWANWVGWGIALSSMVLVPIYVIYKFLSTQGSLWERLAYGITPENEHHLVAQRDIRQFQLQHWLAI
Chain of Voltage-gated inwardly rectifying potassium channel KCNH2 (Q12809 whole entry): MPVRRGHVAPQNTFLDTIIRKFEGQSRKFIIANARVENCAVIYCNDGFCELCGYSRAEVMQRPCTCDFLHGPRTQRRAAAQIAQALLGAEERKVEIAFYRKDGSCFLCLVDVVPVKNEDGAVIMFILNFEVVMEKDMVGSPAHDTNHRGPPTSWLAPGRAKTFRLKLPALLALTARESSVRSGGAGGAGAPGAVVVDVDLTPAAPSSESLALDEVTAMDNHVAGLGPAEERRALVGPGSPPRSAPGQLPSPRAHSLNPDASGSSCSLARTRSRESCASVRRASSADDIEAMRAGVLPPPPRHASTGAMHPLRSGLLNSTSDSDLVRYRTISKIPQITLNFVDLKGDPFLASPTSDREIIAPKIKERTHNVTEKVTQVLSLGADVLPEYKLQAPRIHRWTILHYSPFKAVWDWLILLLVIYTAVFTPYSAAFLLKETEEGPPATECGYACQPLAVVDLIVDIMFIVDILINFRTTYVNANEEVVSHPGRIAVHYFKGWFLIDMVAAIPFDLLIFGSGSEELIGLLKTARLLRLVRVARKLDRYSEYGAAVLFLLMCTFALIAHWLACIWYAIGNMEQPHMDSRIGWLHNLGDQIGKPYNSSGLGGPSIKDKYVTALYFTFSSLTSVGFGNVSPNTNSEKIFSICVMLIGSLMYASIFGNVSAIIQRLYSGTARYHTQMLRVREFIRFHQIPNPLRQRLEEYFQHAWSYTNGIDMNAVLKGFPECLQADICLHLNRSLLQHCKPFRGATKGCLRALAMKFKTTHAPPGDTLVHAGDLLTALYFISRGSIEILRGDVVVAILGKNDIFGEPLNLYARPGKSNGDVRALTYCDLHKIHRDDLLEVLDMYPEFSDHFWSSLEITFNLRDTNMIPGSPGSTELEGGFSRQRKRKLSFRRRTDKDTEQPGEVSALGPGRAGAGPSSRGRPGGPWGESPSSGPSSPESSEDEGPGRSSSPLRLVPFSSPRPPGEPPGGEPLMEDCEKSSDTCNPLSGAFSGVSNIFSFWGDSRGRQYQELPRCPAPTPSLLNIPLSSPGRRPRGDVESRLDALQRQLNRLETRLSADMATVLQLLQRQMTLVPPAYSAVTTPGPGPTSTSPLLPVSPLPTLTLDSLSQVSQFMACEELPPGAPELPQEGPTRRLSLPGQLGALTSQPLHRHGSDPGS

In the case of `COc1ccc(/C=C/C(=O)Nc2cccc(Cl)c2)cc1O`, the inhibition in data set [1] was over 50%. For the same molecule, the inhibition result in data set [2], in [3], in data set [4] and in data set [5] was “Active” in each case.

For the molecule `O=C(/C=C/c1ccc(F)c(O)c1)Nc1cccc2ccccc12`, the Activity in data set [6] was 108.4 µM; in data set [7], 30.9%; in [9], “Not Active”; in [10], “Non-toxic”; in [14] it was “Non-toxic”; in data set [15], “Non-toxic”. For the same molecule, in [17], the Activity result is “Non-toxic”. In addition, the inhibition entry in data set [8] is “Dose-dependent effect”. In addition, the INH in data set [11] is 125 µM. For the same molecule, in [12], the concentration at 4 h is 20 nM. Further, the inhibition entry in data set [13] was “Active”. The molecule further showed a concentration at 5 min in data set [16] of 4800 nM. Also, the half-life in [18] turned out to be 30 min.

With `C/C=C/C[C@@H](C)[C@@H](O)[C@H]1C(=O)N[C@@H](CC)C(=O)N(C)CC(=O)N(C)[C@@H](CC(C)C)C(=O)N[C@@H](C(C)C)C(=O)N(C)[C@@H](CC(C)C)C(=O)N[C@@H](C)C(=O)N[C@H](C)C(=O)N(C)[C@@H](CC(C)C)C(=O)N(C)[C@@H](CC(C)C)C(=O)N(C)[C@@H](C(C)C)C(=O)N1C` [CYCLOSPORINE], in data set [19], the Activity came out at 32.6%.

The values are drawn from ChEMBL document CHEMBL3286316, “Cinnamic anilides as new mitochondrial permeability transition pore inhibitors endowed with ischemia-reperfusion injury protective effect in vivo” (J Med Chem, 2014).
